KLK7 zymogen act = proKLK7 (human) activation, primary screen; P49862; purified proKLK7, EDANS-DABCYL substrate fluorescence; 100% is mature enzyme control, 0% vehicle; activation, % at 7 µM; actives 0.9% (n = 370,000); AID 652039;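 active means activation above the mean of all tested compounds plus 3 SD, computed per campaign excluding outliers beyond control limits, cut at about 13% in these data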
RanGTP-Impb inh = inhibitors of RanGTP-importin-beta interaction, primary screen, biochemical, FRET, CFP-Ran, YFP-importin-beta, homogeneous | cell-free CFP-Ran/YFP-importin-beta FRET ratio | inhibition, % (concentration not given with the values) | AID 2216 | actives 1.1% (n = 300,000);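 active means more than half of the replicate wells show a fall in the fluorescence ratio signal beyond about 16%, limit read from the data, passing the limit was not always enough; inconclusive means exactly half of the replicate wells pass the set limit; inactive means fewer than half of replicates pass the limit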;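 further: 0% = DMSO wells and 100% = Ran loaded with GDP instead of GTP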
Runt-SMMHC FRET = inhibitors of human RUNX1 Runt domain binding to CBFb-SMMHC; Q01196+Q13951; Cerulean-Runt/Venus-CBFb-SMMHC FRET ratio 530/480, 1 h; inhibition, % at 20 µM; actives 0.74% (n = 220,000); AID 1434;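 active means mean inhibition across duplicate retests at 20 µM reaching about 50%, limit read from the data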;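 further: 0% = DMSO wells and 100% = wells with excess untagged CBFb-SMMHC; inhibitors lower the FRET ratio by blocking Runt binding to CBFb-SMMHC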
Target sequence (Q01196 whole entry, looked up, the tested form may be a part): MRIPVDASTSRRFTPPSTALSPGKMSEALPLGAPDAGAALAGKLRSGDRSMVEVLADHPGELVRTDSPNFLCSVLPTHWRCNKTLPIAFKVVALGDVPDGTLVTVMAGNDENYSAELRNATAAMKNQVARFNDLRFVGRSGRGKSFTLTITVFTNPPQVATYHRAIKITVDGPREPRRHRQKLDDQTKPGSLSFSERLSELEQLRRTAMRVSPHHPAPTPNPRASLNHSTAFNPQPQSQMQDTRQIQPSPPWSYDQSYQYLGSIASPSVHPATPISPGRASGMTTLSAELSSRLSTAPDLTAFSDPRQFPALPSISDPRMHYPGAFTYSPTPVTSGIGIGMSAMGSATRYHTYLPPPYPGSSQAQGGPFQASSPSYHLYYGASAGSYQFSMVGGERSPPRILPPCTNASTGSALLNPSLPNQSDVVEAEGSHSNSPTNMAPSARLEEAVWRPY
Target sequence (Q13951 whole entry, looked up, the tested form may be a part): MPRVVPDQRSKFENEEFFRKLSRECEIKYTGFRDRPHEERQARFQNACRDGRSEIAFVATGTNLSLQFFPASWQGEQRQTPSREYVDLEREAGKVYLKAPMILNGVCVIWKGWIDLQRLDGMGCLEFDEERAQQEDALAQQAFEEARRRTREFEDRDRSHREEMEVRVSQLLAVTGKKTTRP
Runt-CBFb FRET = Runt domain-CBFb interaction inhibition; Cerulean-Runt/Venus-CBFb FRET ratio 530/480, 1 h; inhibition, % at 20 µM; actives 0.46% (n = 220,000); AID 1496;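 active means inhibition over about 50% at 20 µM in the single-dose screen, limit read from the data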;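 further: 0% = DMSO wells and 100% = excess unlabeled CBFb competitor control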
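Buffer or medium: Tris pH 7.5 buffer with BSA. Assay system: Cerulean-labeled Runt domain protein. Amount: each fluorescent fusion protein 100 nM. Read-out basis: loss of energy transfer signal. Incubation: 1 h compound exposure, room temperature. Probe or stimulus: Venus-CBFb binding partner, 100 nM. Detection: FRET, excitation 422 nm, emission at 530 and 480 nm.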
MEX-5 binding = C. elegans MEX-5 TCR-2 RNA binding activity. Q9XUB2. MEX-5/FITC-TCR2 RNA binding, fluorescence polarization; active compounds read low. activity score (negative = inhibition of binding), % at 10 µM. actives 0.38% (n = 300,000). AID 1832;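 active means inhibition past about -25% in most replicates, and total fluorescence under double the plate's negative control median, limit read from the data; inconclusive means replicates evenly split on the limit, or fluorescence at least double controls; inactive means too little inhibition in most replicates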;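 further: 0% = DMSO and -100% = 5 µM competing unlabeled TCR2 RNA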
YIC counter = counter-screen YIC FRET for RanGTP-importin-beta inhibitors; actives 40% (n = 1,000); Purified YIC probe, intramolecular FRET ratio YFP/CFP; IC50, µM; shares compounds with RanGTP-Impb inh; AID 435026;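 active means fitted half-maximal inhibitory concentration no more than tenfold above the top dose tested; inconclusive means flat fit with 30 to 70% activity, or poor fit; inactive means half-maximal concentration beyond tenfold above the top dose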
An asterisk follows results filed as active. Most compounds without a hit are left out; they make up all but 2.1% or so of the library.

Results for CCOC(=O)C1CCN(C(=O)c2cc(S(=O)(=O)N3CCCCCC3)ccc2OC)CC1 ?
KLK7 zymogen act: 0; RanGTP-Impb inh: 6; MEX-5 binding: 3

Results for O=[N+]([O-])c1ccc(S(=O)(=O)Nc2nnc(C3CCCCC3)s2)cc1 ?
KLK7 zymogen act: 0; RanGTP-Impb inh: 20*; MEX-5 binding: 0; YIC counter: >50

How did Cc1cc(C2C(C#N)=C(N)SC(N)=C2C#N)c(C)s1 do in these assays?
RanGTP-Impb inh: 34*; Runt-SMMHC FRET: 32; Runt-CBFb FRET: 24; MEX-5 binding: 3; YIC counter: >50

Results for COc1ccc(C(=O)NCCNc2nc3c(C)cccc3cc2C#N)cc1 ?
KLK7 zymogen act: -2; RanGTP-Impb inh: 36*; MEX-5 binding: -2; YIC counter: 18*

What do the screens show for `CCCCNC(=O)C1c2ccccc2OCC(=O)N1Cc1cccnc1` (centres undefined)?
KLK7 zymogen act: 0

Results for O=C(/C=C/c1ccc(O)c(O)c1)OCCc1ccccc1 ?
KLK7 zymogen act: -2; RanGTP-Impb inh: -3; MEX-5 binding: -1

Results for CCN(CC)c1ccc2cc(-c3nc(-c4cc5ccccc5oc4=O)cs3)c(=O)oc2c1 ?
KLK7 zymogen act: -1

What do the screens show for `COCCCn1cc(CN2CC(N3CCN(Cc4ccccc4F)CC3)CS2(=O)=O)nn1` (centres undefined)?
KLK7 zymogen act: 1

How did COc1ccccc1Cn1c(=S)[nH]c2cc(C(=O)NCCN(C)C)ccc2c1=O do in these assays?
KLK7 zymogen act: 0; RanGTP-Impb inh: -4; MEX-5 binding: -2

What do the screens show for `CC(C)C(NC(=O)c1cccs1)C(=O)NC1CCCCC1` (centres undefined)?
KLK7 zymogen act: 1; RanGTP-Impb inh: 2; MEX-5 binding: 3

What do the screens show for `CCOC(=O)CNc1ncc([N+](=O)[O-])cc1C#N`?
KLK7 zymogen act: 0; RanGTP-Impb inh: 20*; Runt-SMMHC FRET: -1; Runt-CBFb FRET: 2; MEX-5 binding: -3; YIC counter: >50

What do the screens show for `C=CCNC(=O)c1cccc(OC2CCN(CC(C)(C)C)CC2)c1`?
KLK7 zymogen act: 0; RanGTP-Impb inh: 18*; MEX-5 binding: -9; YIC counter: >50

Results for O=C(CCN1C(=O)COc2ccccc21)N1CCCCC1 ?
KLK7 zymogen act: 0; RanGTP-Impb inh: 24*; Runt-SMMHC FRET: 3; Runt-CBFb FRET: 1; MEX-5 binding: 4; YIC counter: >50

Results for CN1CCN(C(=O)c2ccccc2Nc2ccc(SC(F)F)cc2)CC1 ?
KLK7 zymogen act: 0; RanGTP-Impb inh: 19*; Runt-SMMHC FRET: 2; Runt-CBFb FRET: 0; MEX-5 binding: -1; YIC counter: >50

What do the screens show for `O=C(O)/C=C/C(=O)Nc1ccc2c(c1)NC(=O)CO2`?
KLK7 zymogen act: 0; RanGTP-Impb inh: 34*; Runt-SMMHC FRET: 15; Runt-CBFb FRET: 30; MEX-5 binding: -3; YIC counter: >50

What do the screens show for `C[C@@H]1CN([C@H](C)CO)C(=O)Cc2cc(NC(=O)Nc3ccc4c(c3)OCO4)ccc2O[C@@H]1CN(C)CC1CC1`?
YIC counter: >50

What do the screens show for `O=C(NNC(=S)NC(=O)c1ccccc1[N+](=O)[O-])c1ccccc1O`?
KLK7 zymogen act: 0; RanGTP-Impb inh: 19*; Runt-SMMHC FRET: 1; Runt-CBFb FRET: 4; MEX-5 binding: inconclusive; YIC counter: >50

What do the screens show for `CCC1(CC)Cc2ccccc2-c2nc(NCCCO)[nH]c(=O)c21`?
KLK7 zymogen act: -1; RanGTP-Impb inh: 0; Runt-SMMHC FRET: 1; Runt-CBFb FRET: 0; MEX-5 binding: 2

How did COC(=O)[C@]1(CNS(=O)(=O)C2CC2)CC(=O)N(C)[C@@H]1c1ccccc1 do in these assays?
KLK7 zymogen act: 0

How did CS(=O)(=O)Nc1ccc(-c2cccc3nccn23)cc1 do in these assays?
KLK7 zymogen act: -41

What do the screens show for `Cc1ccc2nc(NCCNC(=O)c3ccccc3)c(C#N)cc2c1`?
KLK7 zymogen act: -1; RanGTP-Impb inh: 49*; MEX-5 binding: -4; YIC counter: 4.7*

How did CCc1ccc(C2C3=C(CC(C)(C)CC3=O)Nc3c2c(=O)[nH]c2nc(C)nn32)cc1 (centres undefined) do in these assays?
KLK7 zymogen act: 3; RanGTP-Impb inh: 40*; Runt-CBFb FRET: 62*; MEX-5 binding: -1; YIC counter: 7.1*

Results for N#CC1=C(N)Oc2cc3c(cc2C1c1ccc(Cl)cc1)OCO3 (centres undefined) ?
KLK7 zymogen act: 1; RanGTP-Impb inh: 29*; Runt-SMMHC FRET: 3; Runt-CBFb FRET: 0; MEX-5 binding: -1; YIC counter: >50

How did CCN(C(=O)c1c(C)cc(=O)oc1C)c1ccc2c(c1)OCO2 do in these assays?
KLK7 zymogen act: 0; RanGTP-Impb inh: 17*; Runt-SMMHC FRET: -3; Runt-CBFb FRET: 4; MEX-5 binding: -1; YIC counter: >50

Results for CCN1CCN(Cc2ccc(NC(=O)c3ccc(C)c(/C=C/c4cnc(Nc5cc(N6CCNCC6)nc(C)n5)cn4)c3)cc2C(F)(F)F)CC1 ?
RanGTP-Impb inh: 31*; MEX-5 binding: 27; YIC counter: 17*

How did COC(=O)C1=CN(Cc2ccccc2)C=C(C(=O)OC)C1c1cc(F)ccc1F do in these assays?
KLK7 zymogen act: -40; RanGTP-Impb inh: 24*; MEX-5 binding: -1; YIC counter: 21*

How did Cc1ccc(S(=O)(=O)c2cc3c(=O)n4cccc(C)c4nc3n(C3CCCCC3)c2=N)cc1 do in these assays?
RanGTP-Impb inh: 34*; MEX-5 binding: -1; YIC counter: 3.9*

What do the screens show for `CCOC(=O)c1c(-c2ccsc2)csc1N`?
KLK7 zymogen act: 0; RanGTP-Impb inh: 0; Runt-SMMHC FRET: -3; Runt-CBFb FRET: 7; MEX-5 binding: 2

How did Cc1cccc(C)c1NC(=O)NS(=O)(=O)c1ccccc1 do in these assays?
KLK7 zymogen act: -1

Results for CCC(=O)Nc1cccc(NC(=S)NC(=O)c2cccs2)c1 ?
KLK7 zymogen act: 0; RanGTP-Impb inh: 25*; Runt-SMMHC FRET: 8; Runt-CBFb FRET: 0; MEX-5 binding: 2; YIC counter: >50

What do the screens show for `O=C(Cn1nnc(-c2ccncc2)n1)NCCc1ccccc1`?
KLK7 zymogen act: 0; RanGTP-Impb inh: 18*; Runt-SMMHC FRET: -4; Runt-CBFb FRET: 0; MEX-5 binding: 0; YIC counter: >50

Bioassay records from PubChem BioAssay.
